From PMC4778717 (ChemMedChem, 2015)
≈ marks a conversion by molar mass, not a printed value. Where two headings read alike, the source gives them in different places.

Assays:
EcSecA [1] = target: T1, EcSecA (Escherichia coli, UniProt P10408); assay: Intrinsic ATPase activity of full EcSecA; format: biochemical, E. coli
S. aureus K2908 (MepA−) = assay: Bacteriostatic effect; format: cell-based; conditions: Staphylococcus aureus, read-out: Bacteriostatic effect, MIC, MepA− K2908
S. aureus K2068 (MepA++) = assay: Bacteriostatic effect; format: cell-based; conditions: Staphylococcus aureus, read-out: Bacteriostatic effect, MIC, MepA++ K2068
B. subtilis 168 = assay: Bacteriostatic effect; format: cell-based; conditions: Bacillus subtilis, 168, 16 h, read-out: Bacteriostatic effect, MIC, B. subtilis 168
S. aureus 6538 = assay: Bacteriostatic effect; format: cell-based
S. aureus Mu3 = assay: Bacteriostatic effect; format: cell-based; conditions: Staphylococcus aureus, MU3, 16 h, read-out: Bacteriostatic effect, MIC, S. aureus Mu3
E. coli NR698 = assay: Bacteriostatic effect; format: cell-based; conditions: Escherichia coli, NR698, 24 h, read-out: MIC, E. coli NR698
EcSecA [2] = target: T1, EcSecA; assay: In vitro translocation activity with SecA-liposomes; format: biochemical, E. coli; conditions: reconstituted SecA-only liposomes, proOmpA, immunoblots
How it was run: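 Reconstituted SecA-only liposomes (stored at −80 °C, frozen-thawed once), E. coli SecA and proOmpA added separately to translocation buffer before the reaction, with 12 μg liposomes per reaction and varied SecA amounts. Test compound at various concentrations; reaction at 37 °C for 45 min. proOmpA translocation efficiency read by immunoblot.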

SaSecA1 = target: T2, SaSecA1 (Staphylococcus aureus, UniProt O06446); assay: Ion-channel activity of SecA-liposomes in oocytes, SaSecA1; format: biochemical
T2 sequence (O06446 1-843): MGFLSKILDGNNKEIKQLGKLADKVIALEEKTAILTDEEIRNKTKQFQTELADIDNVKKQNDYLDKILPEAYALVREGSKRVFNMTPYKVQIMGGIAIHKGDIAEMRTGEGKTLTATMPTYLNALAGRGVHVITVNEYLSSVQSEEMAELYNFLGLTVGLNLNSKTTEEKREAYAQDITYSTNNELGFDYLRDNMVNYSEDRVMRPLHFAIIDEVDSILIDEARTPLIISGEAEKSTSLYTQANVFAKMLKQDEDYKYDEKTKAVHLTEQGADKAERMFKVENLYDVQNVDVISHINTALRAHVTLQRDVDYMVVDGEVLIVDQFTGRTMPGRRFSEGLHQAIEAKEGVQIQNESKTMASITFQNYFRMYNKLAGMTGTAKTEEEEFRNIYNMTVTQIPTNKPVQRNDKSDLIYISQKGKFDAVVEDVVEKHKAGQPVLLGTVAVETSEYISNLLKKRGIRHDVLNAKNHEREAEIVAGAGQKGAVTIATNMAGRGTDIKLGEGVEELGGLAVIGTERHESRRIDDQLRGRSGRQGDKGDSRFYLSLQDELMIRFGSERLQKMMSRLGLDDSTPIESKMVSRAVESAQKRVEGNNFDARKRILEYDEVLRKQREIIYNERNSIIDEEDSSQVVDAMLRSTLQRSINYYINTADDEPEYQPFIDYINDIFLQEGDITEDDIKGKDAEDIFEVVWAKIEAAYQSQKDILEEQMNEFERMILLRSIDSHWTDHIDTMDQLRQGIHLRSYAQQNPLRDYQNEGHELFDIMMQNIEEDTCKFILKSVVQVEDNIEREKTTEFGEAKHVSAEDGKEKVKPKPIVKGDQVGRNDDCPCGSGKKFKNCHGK

S. aureus Mu50 [3] = assay: Bactericidal effect; format: cell-based; conditions: at 50 μM, 2 hr treatment
How it was run: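 S. aureus Mu50 cells in log phase (OD600 ≈ 0.5) were mixed with a range of test compound concentrations and shaken at 1,000 rpm at 37 °C for 2 hr. Cultures were serially diluted in LB broth, plated on LB agar and incubated at 37 °C overnight. Colony-forming units were counted, and the bactericidal effect was taken as the reduction in CFU.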

S. aureus N315 = assay: Bacteriostatic effect; format: cell-based; conditions: Staphylococcus aureus, N315, 16 h, read-out: Bacteriostatic effect, MIC, S. aureus N315
S. aureus Mu50 [4] = assay: Bacteriostatic effect; format: cell-based; conditions: for Fold more effective than vancomycin (MIC) / Fold by which 7b and 12a are more effective than the antibiotic (MIC): S. aureus Mu50; for Fold more effective than vancomycin (MIC): vs vancomycin 8 μg/ml; for MIC: Staphylococcus aureus; for Fold by which 7b and 12a are more effective than the antibiotic (MIC): label = antibiotic compared; for MIC, S. aureus Mu50: MRSA strain Mu50, comparison with clinically used antibiotics
S. aureus Newman = assay: Bacteriostatic effect; format: cell-based; conditions: Staphylococcus aureus, 16 h, read-out: Bacteriostatic effect, MIC, S. aureus Newman
S. aureus K1758 (NorA−) = assay: Bacteriostatic effect; format: cell-based; conditions: Staphylococcus aureus, read-out: Bacteriostatic effect, MIC, NorA− K1758
EcSecA [5] = target: T1, EcSecA; assay: Ion-channel activity of SecA-liposomes in oocytes, EcSecA; format: biochemical, E. coli
How it was run: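 SecA reconstituted with liposomes, plus proOmpA, 2 mM ATP, 1 mM Mg(OAc)2 and varied test compound concentrations, was injected into Xenopus laevis oocytes (120 ng liposomes, 120 ng SecA, 14 ng proOmpA per 50 nl). Oocytes were held 3 hr at 23 C, then current was recorded by voltage clamp for 1 min. Net channel current came from inward and outward currents.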

S. aureus K2361 (NorA++) = assay: Bacteriostatic effect; format: cell-based; conditions: Staphylococcus aureus, read-out: Bacteriostatic effect, MIC, NorA++ K2361
BsSecA = BsSecA (Bacillus subtilis, UniProt P28366); assay: Ion-channel activity of SecA-liposomes in oocytes, BsSecA; format: biochemical
How it was run: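 Purified SecA was reconstituted into liposomes. After 3 hr at 23 C, ion current was recorded for 1 min by voltage clamp. Net inward/outward current gave channel opening.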

SpSecA = SpSecA (Streptococcus pyogenes, UniProt Q99Y96); assay: Ion-channel activity of SecA-liposomes in oocytes, SpSecA; format: biochemical
EcSecAN68 = EcSecAN68 (Escherichia coli, UniProt P10408); assay: biochemical; parameters: species or system E. coli
BaSecA1 = BaSecA1 (Bacillus anthracis, UniProt Q81X26); assay: biochemical; parameters: species or system B. anthracis
[6] = Staphylococcus aureus, 6538, 16 h, read-out: Bacteriostatic effect, MIC, S. aureus 6538
[7] = Staphylococcus aureus, 6538, 24 h, read-out: MIC, S. aureus 6538
[8] = MRSA, read-out: MIC, S. aureus Mu50
[9] = MU50, 16 h, read-out: Bacteriostatic effect, MIC, S. aureus Mu50

T1 sequence (P10408 whole entry): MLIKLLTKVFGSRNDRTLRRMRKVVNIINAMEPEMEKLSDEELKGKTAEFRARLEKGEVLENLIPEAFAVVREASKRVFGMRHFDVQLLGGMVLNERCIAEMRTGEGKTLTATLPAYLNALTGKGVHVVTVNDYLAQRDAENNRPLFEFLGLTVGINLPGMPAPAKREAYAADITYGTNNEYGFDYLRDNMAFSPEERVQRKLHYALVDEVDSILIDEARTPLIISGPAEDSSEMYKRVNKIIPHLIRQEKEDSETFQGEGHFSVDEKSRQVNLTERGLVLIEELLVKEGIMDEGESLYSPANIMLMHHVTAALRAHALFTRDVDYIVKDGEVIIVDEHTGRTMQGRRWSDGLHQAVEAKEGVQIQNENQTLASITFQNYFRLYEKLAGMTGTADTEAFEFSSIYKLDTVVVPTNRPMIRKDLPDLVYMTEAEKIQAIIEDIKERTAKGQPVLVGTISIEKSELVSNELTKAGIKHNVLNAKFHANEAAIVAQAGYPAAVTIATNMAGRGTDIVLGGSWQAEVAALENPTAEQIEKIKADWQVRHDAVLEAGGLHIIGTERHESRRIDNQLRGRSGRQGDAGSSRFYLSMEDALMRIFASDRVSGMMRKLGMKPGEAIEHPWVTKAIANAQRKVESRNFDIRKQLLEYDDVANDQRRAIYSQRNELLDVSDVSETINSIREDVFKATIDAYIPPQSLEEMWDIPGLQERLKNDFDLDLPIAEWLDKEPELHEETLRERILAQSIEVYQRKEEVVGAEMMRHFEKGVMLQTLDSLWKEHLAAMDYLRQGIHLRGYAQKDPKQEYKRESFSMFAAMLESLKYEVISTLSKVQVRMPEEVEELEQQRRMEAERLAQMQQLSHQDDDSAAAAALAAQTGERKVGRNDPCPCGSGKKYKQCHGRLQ
BaSecA1, sequence (Q81X26 whole entry, looked up): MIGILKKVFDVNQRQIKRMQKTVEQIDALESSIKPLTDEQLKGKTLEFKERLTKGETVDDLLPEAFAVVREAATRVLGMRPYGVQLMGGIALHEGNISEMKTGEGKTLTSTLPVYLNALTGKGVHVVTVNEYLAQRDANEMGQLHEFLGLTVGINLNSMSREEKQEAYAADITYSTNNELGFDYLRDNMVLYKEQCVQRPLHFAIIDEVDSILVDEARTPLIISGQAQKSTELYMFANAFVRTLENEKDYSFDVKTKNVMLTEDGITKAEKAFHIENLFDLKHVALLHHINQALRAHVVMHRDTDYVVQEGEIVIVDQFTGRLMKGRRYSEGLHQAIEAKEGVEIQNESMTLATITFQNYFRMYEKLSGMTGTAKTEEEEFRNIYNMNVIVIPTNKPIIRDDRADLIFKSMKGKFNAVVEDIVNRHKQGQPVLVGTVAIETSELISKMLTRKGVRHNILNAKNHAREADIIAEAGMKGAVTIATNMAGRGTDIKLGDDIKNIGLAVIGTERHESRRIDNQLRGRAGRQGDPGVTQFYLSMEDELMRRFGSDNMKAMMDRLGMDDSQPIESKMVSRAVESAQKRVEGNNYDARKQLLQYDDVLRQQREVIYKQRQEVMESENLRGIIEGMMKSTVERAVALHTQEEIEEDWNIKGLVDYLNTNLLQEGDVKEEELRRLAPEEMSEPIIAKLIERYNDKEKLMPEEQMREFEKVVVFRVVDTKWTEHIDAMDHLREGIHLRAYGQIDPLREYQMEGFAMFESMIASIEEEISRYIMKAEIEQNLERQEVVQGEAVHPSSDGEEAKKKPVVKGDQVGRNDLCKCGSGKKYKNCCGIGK
SpSecA, sequence (Q99Y96 whole entry): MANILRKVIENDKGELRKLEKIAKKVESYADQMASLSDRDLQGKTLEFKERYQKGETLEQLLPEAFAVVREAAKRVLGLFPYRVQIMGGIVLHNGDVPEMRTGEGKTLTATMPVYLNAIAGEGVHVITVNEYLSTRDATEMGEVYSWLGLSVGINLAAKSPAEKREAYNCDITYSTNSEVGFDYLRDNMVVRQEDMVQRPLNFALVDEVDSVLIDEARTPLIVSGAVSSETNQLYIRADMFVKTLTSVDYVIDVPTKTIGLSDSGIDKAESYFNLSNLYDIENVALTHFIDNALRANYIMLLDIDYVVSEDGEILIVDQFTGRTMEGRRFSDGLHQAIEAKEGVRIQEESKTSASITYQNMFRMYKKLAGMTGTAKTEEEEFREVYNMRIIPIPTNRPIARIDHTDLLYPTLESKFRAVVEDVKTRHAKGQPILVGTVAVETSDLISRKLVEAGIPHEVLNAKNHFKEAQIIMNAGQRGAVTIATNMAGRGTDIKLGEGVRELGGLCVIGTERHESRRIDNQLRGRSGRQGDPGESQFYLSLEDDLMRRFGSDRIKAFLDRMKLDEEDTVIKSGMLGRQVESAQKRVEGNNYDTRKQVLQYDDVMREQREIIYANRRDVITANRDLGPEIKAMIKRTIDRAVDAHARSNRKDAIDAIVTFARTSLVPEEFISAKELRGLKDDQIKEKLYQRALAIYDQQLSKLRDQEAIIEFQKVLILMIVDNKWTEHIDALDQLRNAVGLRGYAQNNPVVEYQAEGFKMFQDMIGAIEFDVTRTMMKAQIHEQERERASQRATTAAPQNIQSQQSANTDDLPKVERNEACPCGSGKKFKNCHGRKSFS
BsSecA, sequence (P28366 whole entry): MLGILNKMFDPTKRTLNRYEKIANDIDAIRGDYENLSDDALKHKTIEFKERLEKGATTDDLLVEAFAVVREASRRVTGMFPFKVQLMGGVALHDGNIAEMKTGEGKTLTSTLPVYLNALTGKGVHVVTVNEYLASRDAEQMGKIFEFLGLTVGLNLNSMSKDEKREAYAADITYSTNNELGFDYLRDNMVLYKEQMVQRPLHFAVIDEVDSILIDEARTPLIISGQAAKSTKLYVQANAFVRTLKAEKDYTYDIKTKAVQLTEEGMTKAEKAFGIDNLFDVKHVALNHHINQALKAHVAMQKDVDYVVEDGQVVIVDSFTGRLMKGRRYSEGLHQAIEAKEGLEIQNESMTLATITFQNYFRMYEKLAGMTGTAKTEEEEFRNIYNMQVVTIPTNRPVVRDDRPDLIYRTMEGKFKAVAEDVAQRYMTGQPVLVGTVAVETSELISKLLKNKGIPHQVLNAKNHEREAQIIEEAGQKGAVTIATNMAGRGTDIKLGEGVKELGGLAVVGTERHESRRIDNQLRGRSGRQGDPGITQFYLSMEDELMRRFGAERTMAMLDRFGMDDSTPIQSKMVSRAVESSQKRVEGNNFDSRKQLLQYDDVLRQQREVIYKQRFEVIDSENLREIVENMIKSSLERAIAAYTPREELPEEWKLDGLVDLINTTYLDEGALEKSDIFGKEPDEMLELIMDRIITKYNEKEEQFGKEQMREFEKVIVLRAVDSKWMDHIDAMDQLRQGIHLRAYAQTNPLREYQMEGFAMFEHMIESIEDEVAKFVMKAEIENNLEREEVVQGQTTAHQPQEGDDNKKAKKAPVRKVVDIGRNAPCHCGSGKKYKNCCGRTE
EcSecAN68, sequence (P10408 1-610): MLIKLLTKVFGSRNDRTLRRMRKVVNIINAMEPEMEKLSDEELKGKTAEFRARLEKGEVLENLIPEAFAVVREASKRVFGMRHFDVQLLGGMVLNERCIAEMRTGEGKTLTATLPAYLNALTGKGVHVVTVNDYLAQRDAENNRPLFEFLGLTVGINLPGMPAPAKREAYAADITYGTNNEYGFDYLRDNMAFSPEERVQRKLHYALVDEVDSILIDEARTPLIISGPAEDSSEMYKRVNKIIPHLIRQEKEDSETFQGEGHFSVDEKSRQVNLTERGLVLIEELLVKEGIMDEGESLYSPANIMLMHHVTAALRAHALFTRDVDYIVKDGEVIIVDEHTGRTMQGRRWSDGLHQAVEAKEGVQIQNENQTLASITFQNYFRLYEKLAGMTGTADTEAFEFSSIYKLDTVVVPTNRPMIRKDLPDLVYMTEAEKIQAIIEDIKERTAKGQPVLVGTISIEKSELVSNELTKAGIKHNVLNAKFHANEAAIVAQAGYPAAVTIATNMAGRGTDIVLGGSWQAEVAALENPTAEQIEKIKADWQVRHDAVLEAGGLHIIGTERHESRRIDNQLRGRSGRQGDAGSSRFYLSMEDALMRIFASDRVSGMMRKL

CSc1nc(Cl)cc(Sc2nnc(-c3cc(C(F)(F)F)cc(C(F)(F)F)c3)[nH]2)n1 [Compound 7b, 4-((5-(3,5-Bis(trifluoromethyl)phenyl)-4H-1,2,4-triazol-3-yl)thio)-6-chloro-2-(methylthio)pyrimidine]
IC50 (EcSecA [1]): > 200000 nM
MIC (S. aureus K2908 (MepA−)): 2.1 µM (≈ 0.991 µg/mL)
MIC (S. aureus K2068 (MepA++)): 3.1 µM (≈ 1.46 µg/mL)
MIC (B. subtilis 168): 1.6 µM (≈ 0.755 µg/mL)
MIC (S. aureus 6538; [6]): 3.1 µM (≈ 1.46 µg/mL)
MIC (S. aureus 6538; [7]): 3.1 µM (≈ 1.46 µg/mL)
MIC (S. aureus Mu3): 3.1 µM (≈ 1.46 µg/mL)
MIC (E. coli NR698): 4.7 µM (≈ 2.22 µg/mL)
IC50 (EcSecA [2]): 2000 nM
Mode of inhibition, SecA-liposome channel activity, SaSecA (SaSecA1; inhibition kinetics, Figure 4): non-competitive inhibitor
Decrease of CFU of S. aureus Mu50 (S. aureus Mu50 [3]): 2 log units
MIC (S. aureus N315): 0.8 µM (≈ 0.377 µg/mL)
Fold more effective than vancomycin (MIC) (S. aureus Mu50 [4]): 10 fold
MIC (S. aureus Mu50 [4]; [8]): 0.75 µg/mL
MIC (S. aureus Mu50 [4]; [9]): 1.6 µM
MIC (S. aureus Newman): 1.6 µM (≈ 0.755 µg/mL)
MIC (S. aureus K1758 (NorA−)): 3.1 µM (≈ 1.46 µg/mL)
Mode of inhibition, SecA-liposome channel activity, EcSecA (EcSecA [5]; inhibition kinetics, Figure 4): non-competitive inhibitor
MIC (S. aureus K2361 (NorA++)): 3.1 µM (≈ 1.46 µg/mL)

FC(F)(F)c1cc(-c2nnc(Sc3cc(Cl)nc(Sc4ccccc4)n3)[nH]2)cc(C(F)(F)F)c1 [Compound 12a, 4-((5-(3,5-Bis(trifluoromethyl)phenyl)-4H-1,2,4-triazol-3-yl)thio)-6-chloro-2-(phenylthio) Pyrimidine]
IC50 (EcSecA [1]): > 200000 nM
MIC (S. aureus K2908 (MepA−)): 1 µM (≈ 0.534 µg/mL)
IC50 (BsSecA): 2300 nM
IC50 (SpSecA): 1300 nM
MIC (S. aureus K2068 (MepA++)): 1.3 µM (≈ 0.694 µg/mL)
MIC (B. subtilis 168): 0.8 µM (≈ 0.427 µg/mL)
MIC (S. aureus 6538; [6]): 1.8 µM (≈ 0.961 µg/mL)
MIC (S. aureus 6538; [7]): 1.8 µM (≈ 0.961 µg/mL)
MIC (S. aureus Mu3): 1.6 µM (≈ 0.854 µg/mL)
MIC (E. coli NR698): 3.1 µM (≈ 1.66 µg/mL)
IC50 (EcSecA [2]): 4800 nM
IC50 (EcSecAN68): 20000 nM
IC50 (SaSecA1): 1000 nM
MIC (S. aureus N315): 0.8 µM (≈ 0.427 µg/mL)
Fold more effective than vancomycin (MIC) (S. aureus Mu50 [4]): 18 fold
MIC (S. aureus Mu50 [4]; [8]): 0.43 µg/mL
MIC (S. aureus Mu50 [4]; [9]): 0.8 µM
MIC (S. aureus K1758 (NorA−)): 1.6 µM (≈ 0.854 µg/mL)
IC50 (EcSecA [5]): 1300 nM
IC50 (BaSecA1): 1000 nM
MIC (S. aureus K2361 (NorA++)): 1.8 µM (≈ 0.961 µg/mL)

CC[C@H]1OC(=O)[C@H](C)[C@@H](O[C@H]2C[C@@](C)(OC)[C@@H](O)[C@H](C)O2)[C@H](C)[C@@H](O[C@@H]2O[C@H](C)C[C@H](N(C)C)[C@H]2O)[C@](C)(O)C[C@@H](C)C(=O)[C@H](C)[C@@H](O)[C@]1(C)O [erythromycin]
Fold by which 7b and 12a are more effective than the antibiotic (MIC) (S. aureus Mu50 [4]): > 1600 fold
MIC (S. aureus Mu50 [4]; [8]): 1250 µg/mL

NC[C@H]1O[C@H](O[C@H]2[C@H](O)[C@@H](O[C@H]3O[C@H](CO)[C@@H](O)[C@H](N)[C@H]3O)[C@H](N)C[C@@H]2N)[C@H](O)[C@@H](O)[C@@H]1O [kanamycin]
MIC, S. aureus Mu50 (S. aureus Mu50 [4]): 1000 µg/mL (≈ 2060 µM)
Fold by which 7b and 12a are more effective than the antibiotic (MIC) (S. aureus Mu50 [4]): > 1300 fold

CCn1cc(C(=O)O)c(=O)c2cc(F)c(N3CCNCC3)cc21 [norfloxacin]
Fold by which 7b and 12a are more effective than the antibiotic (MIC) (S. aureus Mu50 [4]): > 330 fold

CO[C@H]1/C=C/O[C@@]2(C)Oc3c(C)c(O)c4c(O)c(c(/C=N/N5CCN(C)CC5)c(O)c4c3C2=O)NC(=O)/C(C)=C\C=C\[C@H](C)[C@H](O)[C@@H](C)[C@@H](O)[C@@H](C)[C@H](OC(C)=O)[C@@H]1C [rifampicin]
Fold by which 7b and 12a are more effective than the antibiotic (MIC) (S. aureus Mu50 [4]): > 1300 fold
MIC (S. aureus Mu50 [4]; [8]): 1000 µg/mL

CN(C)[C@@H]1C(O)=C(C(N)=O)C(=O)[C@@]2(O)C(O)=C3C(=O)c4c(O)cccc4[C@@](C)(O)[C@H]3C[C@@H]12 [tetracycline]
Fold by which 7b and 12a are more effective than the antibiotic (MIC) (S. aureus Mu50 [4]): > 80 fold
MIC (S. aureus Mu50 [4]; [8]): 63 µg/mL

polymyxin B
MIC, S. aureus Mu50 (S. aureus Mu50 [4]): 31 µg/mL
Fold by which 7b and 12a are more effective than the antibiotic (MIC) (S. aureus Mu50 [4]): > 40 fold
